≈ marks a conversion by molar mass, not a printed value.

Format in all cases: functional
Assay [1] has as its system Mycobacterium tuberculosis. As to the kind of experiment: Antimycobacterial activity against multidrug-resistant Mycobacterium tuberculosis 7106 harboring rpoB S531L/katG S315T mutation after 7 days by resazurin microtitre plate assay. In short, it runs like this: (§1)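 REMA in Middlebrook 7H9 with OADC. Three-week culture vortexed with glass beads, adjusted to 1.0 McFarland (about 3×10⁸ bacteria/mL) and diluted 20-fold. Final concentrations 1.6–200 via 2-fold dilutions; growth control plus 1% ([…] diluted) control. 7 days at 35 °C, then 0.01% resazurin for 18 h; fluorescence ex 520/em 590 nm. MIC taken where fluorescence plateaued or matched the 1% control (t-test).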
A general note: The colour change of resazurin is a common sign of viable cells or microbes.

Assay [2] deals with Mycobacterium tuberculosis. As to the kind of experiment: Antimycobacterial activity against multidrug-resistant Mycobacterium tuberculosis 2712 harboring rpoB S531L/katG I335V/ahpC T10 mutation after 7 days by resazurin microtitre plate assay. In short, it runs like this: as §1
The subject of assay [3] is Mycobacterium tuberculosis. Put plainly: Antimycobacterial activity against multidrug-resistant Mycobacterium tuberculosis 5023 harboring rpoB S531L/katG S315T mutation mutation after 7 days by resazurin microtitre plate assay. In short, it runs like this:
as §1

Assay [4] has as its system Mycobacterium tuberculosis. As to the kind of experiment: Antitubercular activity against multidrug-resistant Mycobacterium tuberculosis 2712 infected in C57BL/6 mouse assessed as colony forming units per lung mass units at 28 mg/kg, po administered via gavage over 42 days (excluding weekends) cotreated with prothionamide, levofloxacin and p-aminosalicylic acid (reference value: 85.7 +/- 5.3 x 10^3).

Assay [5] has as its system Mycobacterium tuberculosis. Put plainly: Antitubercular activity against multidrug-resistant Mycobacterium tuberculosis 2712 infected in C57BL/6 mouse assessed as tubercular foci index at 28 mg/kg, po administered via gavage over 42 days (excluding weekends) cotreated with prothionamide, levofloxacin and p-aminosalicylic acid (reference value: 3.46 +/- 0.09).
The subject of assay [6] is Mycobacterium tuberculosis. As to the kind of experiment: Antitubercular activity against multidrug-resistant Mycobacterium tuberculosis 2712 infected in C57BL/6 mouse assessed as lung mass index at 28 mg/kg, po administered via gavage over 42 days (excluding weekends) cotreated with prothionamide, levofloxacin and p-aminosalicylic acid (reference value: 1.81 +/- 0.12).

`Cc1cnc(CCNC(=O)c2ccc([N+](=O)[O-])o2)n1C1CCC1`: the MIC in assay [1], in assay [2] and in assay [3] was 12.5 µg/mL (≈ 39.3 µM) in each case.

`CCCn1c(C)cnc1C1CN(C(=O)c2ccc([N+](=O)[O-])o2)C1`: the MIC in assay [1] was 3.1 µg/mL (≈ 9.74 µM); in assay [2], 0.8 µg/mL (≈ 2.51 µM); in assay [3], 3.1 µg/mL (≈ 9.74 µM). Further, the Activity in assay [4] was 10.6 ×10³ CFU. In addition, the Activity_index in assay [5] is recorded as 2.54; in assay [6], 1.15.

In the case of `Cc1cnc(CC2CCN(C(=O)c3ccc([N+](=O)[O-])o3)C2)n1CC1CC1` (stereo not drawn), the figures for the MIC in assay [1], in assay [2] and in assay [3] were 12.5 µg/mL (≈ 34.9 µM), 1.6 µg/mL (≈ 4.46 µM) and 6.2 µg/mL (≈ 17.3 µM), respectively.

For `Cc1cnc(-c2ccccc2)n1CC1CCN(C(=O)c2ccc([N+](=O)[O-])o2)C1` (stereo not drawn), the minimum inhibitory concentration (MIC) was 6.2 µg/mL (≈ 16.3 µM) in assay [1], 3.1 µg/mL (≈ 8.15 µM) in assay [2] and 6.2 µg/mL (≈ 16.3 µM) in assay [3].

With `Cc1cnc(C)n1C1CCN(C(=O)c2ccc([N+](=O)[O-])o2)C1` (stereo not drawn), the MIC turned out to be 12.5 µg/mL (≈ 41.1 µM) in assay [1], 25 µg/mL (≈ 82.2 µM) in assay [2] and 25 µg/mL (≈ 82.2 µM) in assay [3].

For orientation: MIC means the least concentration at which growth counts as inhibited. A low value points to a more susceptible organism.

These data come from ChEMBL document CHEMBL4261586, “Conjugation of a 5-nitrofuran-2-oyl moiety to aminoalkylimidazoles produces non-toxic nitrofurans that are efficacious in vitro and in vivo against multidrug-resistant Mycobacterium tuberculosis” (Eur J Med Chem, 2018).
